{"source": "PubChem BioAssay", "note": "Activity calls are given as the source filed them.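 How the source made its calls: active means primary screen active whose calcium signal fell more than 3 SD beyond the full-serotonin control mean in both duplicate plates; inactive means the rest.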", "data": [{"assay": "calcium flux inhibitors in TRPC4/5HT1a cells, confirmation, counter-screen for TRPC4 inhibitor project, cell-based, second counter screen, HEK293 TRPC4/5HT1a, Fluo-4 (AID 434978);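 on outcome: serotonin given first at submaximal then at maximal dose after compound preincubation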", "details": "Fluo-4 calcium flux, at 10 µM, serotonin added to trigger calcium flux; active compounds read high", "outline": "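System: HEK293 line stably carrying TRPC4 plus 5HT1a receptor. Schedule: 110 s each for compound, submaximal and ECmax serotonin. Technique: kinetic Fluo-4 fluorescence readout of calcium flux. Replication: duplicate plates.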", "values": [{"smiles": "Cc1ccccc1Cn1c(=N)n(CC(O)c2ccco2)c2ccccc21", "note": "(centres undefined)", "inhibition": "33.6% (active)"}, {"smiles": "CN1CCN(c2ccc(NC(=O)c3ccc(-c4ccc(Cl)cc4)o3)cc2)CC1", "outcome": "inactive"}, {"smiles": "COc1cc(C(F)(F)F)nc2c(Br)c(C(C)(C)C)nn12", "inhibition": "35.3% (active)"}, {"smiles": "Clc1cccc(C[n+]2cc(-c3ccccc3)n3c2CCC3)c1", "inhibition": "15.5% (active)"}, {"smiles": "COC(=O)c1ccc(CSc2nc3ccccc3c(=O)n2CC(C)C)o1", "inhibition": "39.8% (active)"}, {"smiles": "CN(C)c1ccc(NC(=O)CN2C3CCCC2CC(NC(=O)c2ccccc2)C3)cc1", "note": "(centres undefined)", "outcome": "inactive"}, {"smiles": "Cc1ccn2c(CNCCCn3cccn3)c(C(=O)N3CCCCCC3)nc2c1", "outcome": "inactive"}, {"smiles": "O=C(O)c1ccc(N/N=C/c2ccc(-c3cccc(Cl)c3)o2)cc1", "outcome": "inactive"}, {"smiles": "NS(=O)(=O)c1ccc(CCNCc2ccccc2OCc2ccc(Cl)cc2)cc1", "inhibition": "31.3% (active)"}, {"smiles": "CCCCn1c(NCCO)nc2ccccc21", "inhibition": "29.5% (active)"}, {"smiles": "CCCOc1ccc(-c2nc(SCc3ccccc3)[nH]c(=O)c2C#N)cc1OC", "outcome": "inactive"}, {"smiles": "NC(=O)c1nsc(C(=O)N(Cc2ccccc2Cl)C(C(=O)NCC2CCCO2)c2ccc(O)cc2)c1N", "note": "(centres undefined)", "inhibition": "28.6% (active)"}, {"smiles": "N#Cc1cccc2c1-c1ccccc1/C2=N/NC(N)=O", "inhibition": "19.9% (active)"}, {"smiles": "CCCn1c(NC(=O)c2ccc(Cl)c(S(=O)(=O)N3CCCC3)c2)nc2ccccc21", "outcome": "inactive"}, {"smiles": "CCOC(=O)C(C)Sc1nc2c(c(=O)[nH]c(=O)n2C)n1Cc1ccc(Cl)cc1", "note": "(centres undefined)", "inhibition": "19.9% (active)"}, {"smiles": "OCCNc1nc2ccccc2n1CCN1CCCCC1", "inhibition": "22.9% (active)"}, {"smiles": "Cc1cc(N2CCC(C)CC2)nc2cccc(O)c12", "outcome": "inactive"}, {"smiles": "CCCN1C2=NCCN2c2cc(C)c(C)cc21", "inhibition": "25.6% (active)"}, {"smiles": "COc1ccc(C2NC(C(=O)O)Cc3c2[nH]c2ccccc32)cc1CN1CCN(c2ccc(F)cc2)CC1", "note": "(centres undefined)", "inhibition": "41.6% (active)"}, {"smiles": "COc1cc(CNC2CCCC2)cc(Cl)c1OCc1ccc(F)cc1", "inhibition": "37.5% (active)"}, {"smiles": "CC1CCN(C(C)C(=O)Nc2ccccc2-c2ccccc2)CC1", "note": "(centres undefined)", "inhibition": "33.1% (active)"}, {"smiles": "COc1cccc(C(=O)C2CCCN(Cc3cccn3-c3ccccn3)C2)c1", "note": "(centres undefined)", "inhibition": "35.6% (active)"}, {"smiles": "N=c1c2c(n(Cc3ccccc3)c3c1CCC3)CCC2", "inhibition": "37.3% (active)"}, {"smiles": "OCC1(CCCc2ccccc2)CCN(Cc2cc(F)ccc2F)CC1", "outcome": "inactive"}, {"smiles": "N#Cc1c(NC(=O)C2CC(Cl)=CCC2C(=O)O)sc2c1CCCCC2", "note": "(centres undefined)", "inhibition": "18.6% (active)"}, {"smiles": "c1ccc2[nH]c(CCCCc3nc4ccccc4[nH]3)nc2c1", "inhibition": "40.6% (active)"}, {"smiles": "CN(C)CCN1C(=O)C2C(C(=O)Nc3cc(Cl)cc(Cl)c3)C3C=CC2(O3)C1C(=O)NC1CCCCC1", "note": "(centres undefined)", "outcome": "inactive"}, {"smiles": "CCc1cccc(OCC(=O)Nc2ccc(C(=O)O)cc2NC(=O)COc2cccc(CC)c2)c1", "inhibition": "40.9% (active)"}, {"smiles": "CCc1ccc2nc(N=C(N)N)nc(C)c2c1", "outcome": "inactive"}, {"smiles": "C=CCOc1ccc(Br)cc1CNC(C)(C)CO", "inhibition": "24.1% (active)"}, {"smiles": "O=c1c2ccccc2[nH]c(=S)n1CCN1CCN(Cc2ccccc2)CC1", "outcome": "inactive"}, {"smiles": "CN(CC(=O)NC1CCCc2ccccc21)C1CCCCC1", "note": "(centres undefined)", "outcome": "inactive"}, {"smiles": "Cc1cc(C(=O)N/N=C\\c2cc(C(C)(C)C)ccc2O)n[nH]1", "inhibition": "24.2% (active)"}, {"smiles": "CC1(C)CC2CC(C)(CN2C(=O)c2cc(-c3ccc(O)cc3)on2)C1", "note": "(centres undefined)", "inhibition": "31.1% (active)"}, {"smiles": "OCC1(Cc2ccccc2)CCCN(Cc2cnn(-c3ccccc3)c2)C1", "note": "(centres undefined)", "inhibition": "36.1% (active)"}, {"smiles": "CCOc1ccccc1CN1CCC(n2nccc2NC(=O)CCc2ccccc2)CC1", "outcome": "inactive"}, {"smiles": "CCCOc1cccc(C(=O)NCCNC(=O)c2ccco2)c1", "outcome": "inactive"}, {"smiles": "Brc1ccc(CN2C3=NCCCN3c3ccccc32)cc1", "inhibition": "9.36% (active)"}, {"smiles": "Cc1[nH]n(C)c(=O)c1C(=O)c1c(-c2c(Cl)cccc2Cl)noc1C", "inhibition": "27.3% (active)"}]}]}
